pIC50: −log10 of the molar value. Peptide text beside a SMILES is read from it. * marks the point of attachment. X1 = CC1=C(C*)C2=C(C)C3(CC3)[C@@](C)(O)C(=O)C2=C1
Assay: Concentration required for 50% toxicity in metastatic lung carcinoma (MV522) cells.
Settings: Homo sapiens
Summary of the method: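 Compounds held as 1 mg/mL DMSO stock, diluted in 20% DMSO/phosphate-buffered saline just before addition to MV 522 cultures; controls got equal DMSO/PBS. After 48 h incubation, cells were washed, stained with trypan blue and counted. Counts were reported as corresponding closely with colony-forming assay values.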

| SMILES | pIC50 |
| --- | --- |
| CC1=C(CSCC[C@H](N)C(=O)O)C2=C(C)C3(CC3)[C@@](C)(O)C(=O)C2=C1 | < 4.30 |
| CC1=C(CSCC(N)C(=O)O)C2=C(C)C3(CC3)[C@@](C)(O)C(=O)C2=C1 (stereo partly specified) | 4.53 |
| CC1=C(CSCC(NC(=O)CCC(N)C(=O)O)C(=O)NCC(=O)O)C2=C(C)C3(CC3)[C@@](C)(O)C(=O)C2=C1 (stereo partly specified) | 4.81 |
| CC(=O)NC(CSCC1=C(C)C=C2C(=O)[C@](C)(O)C3(CC3)C(C)=C21)C(=O)N[C@@H](C)c1ccccc1 (stereo partly specified) | 5.60 |
| CC1=C2C(=C[C@@](C)(CO)C2O)C(=O)[C@](C)(O)C12CC2 (stereo partly specified) | 7.14 |
| CC(=O)N[C@@H](CSCC1=C(C)C=C2C(=O)[C@](C)(O)C3(CC3)C(C)=C21)C(=O)N[C@@H](Cc1ccccc1)C(=O)NCC(=O)N[C@@H](CC(C)C)C(=O)O (Ac-C(X1)FGL-OH) | 4.43 |
| CC(=O)N[C@@H](CSCC1=C(C)C=C2C(=O)[C@](C)(O)C3(CC3)C(C)=C21)C(=O)N[C@@H](CC(C)C)C(=O)NCC(=O)N[C@@H](Cc1ccccc1)C(=O)O (Ac-C(X1)LGF-OH) | 4.55 |
| CC(=O)N[C@@H](CSCC1=C(C)C=C2C(=O)[C@](C)(O)C3(CC3)C(C)=C21)C(=O)N[C@@H](CC(C)C)C(=O)N[C@@H](CC(C)C)C(=O)N[C@@H](Cc1ccccc1)C(=O)O (Ac-C(X1)LLF-OH) | < 4.40 |
| CC(=O)N[C@@H](CSCC1=C(C)C=C2C(=O)[C@](C)(O)C3(CC3)C(C)=C21)C(=O)N[C@@H](CC(C)C)C(=O)N[C@@H](CC(C)C)C(=O)N[C@@H](CC(C)C)C(=O)O (Ac-C(X1)LLL-OH) | 4.61 |
| CC1=CC2=C(C)C3(CC3)[C@@](C)(O)C(=O)C2=C1 [ACYLFULVENE] | 6.46 |
| CC1=C(CO)C2=C(C)C3(CC3)[C@@](C)(O)C(=O)C2=C1 [IROFULVEN] | 8.40 |
